ChEMBL document CHEMBL1828498, “Identification and characterization of a novel integrin-linked kinase inhibitor” (J Med Chem, 2011)
The source made the active and inactive calls. How the calls were made is not given here.

Tests used:
[1] = system: 3-phosphoinositide dependent protein kinase-2, PDK2; experiment: Inhibition of PDK2 in human PC3 cells assessed as Akt Ser-473 dephosphorylation by Western blot analysis; type: functional, cell-based; conditions: PC-3
In short: (§1)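 Cells exposed 24 h in 5% FBS medium, final DMSO 0.1%; lysed in 1% SDS/10 mM EDTA/50 mM Tris pH 8.1, equal protein on SDS-PAGE, nitrocellulose, primary antibody 1:1000 at 4°C for 2 h, HRP secondary 1:5000, ECL detection; blots representative of three independent experiments.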

[2] = target: T1, 3-phosphoinositide-dependent protein kinase 1 (Homo sapiens) (UniProt O15530); experiment: Inhibition of PDK2 in human PC3 cells assessed as Akt Thr-308 dephosphorylation by Western blot analysis; type: functional, cell-based; conditions: PC-3; in short: as §1
T1 sequence (whole entry): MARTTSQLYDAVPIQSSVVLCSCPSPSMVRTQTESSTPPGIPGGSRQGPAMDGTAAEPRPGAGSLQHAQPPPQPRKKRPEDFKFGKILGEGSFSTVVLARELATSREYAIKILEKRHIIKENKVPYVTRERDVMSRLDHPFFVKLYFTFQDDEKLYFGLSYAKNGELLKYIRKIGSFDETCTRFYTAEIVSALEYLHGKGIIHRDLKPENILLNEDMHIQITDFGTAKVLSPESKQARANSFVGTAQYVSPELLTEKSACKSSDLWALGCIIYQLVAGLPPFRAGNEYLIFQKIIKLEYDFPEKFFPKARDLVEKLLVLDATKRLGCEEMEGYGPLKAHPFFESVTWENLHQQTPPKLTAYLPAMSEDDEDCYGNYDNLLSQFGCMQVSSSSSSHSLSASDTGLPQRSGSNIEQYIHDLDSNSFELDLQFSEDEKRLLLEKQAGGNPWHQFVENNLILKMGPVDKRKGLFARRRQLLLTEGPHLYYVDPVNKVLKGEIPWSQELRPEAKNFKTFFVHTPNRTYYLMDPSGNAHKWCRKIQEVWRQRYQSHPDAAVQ

Which inhibition [1] does the source give for `NC(=O)CNc1ccc(-n2nc(C(F)(F)F)cc2-c2ccc3c(ccc4ccccc43)c2)cc1` here?
The inhibition was “inactive”.

And the inhibition [2]?
Its inhibition is “inactive”.

`CC(C)NC(=O)c1cc(-c2ccc(-c3ccc(C(F)(F)F)cc3)cc2)n(-c2ccc(NC(=O)CCN)cc2)n1` was tested. Which inhibition [1] did it give?
The inhibition was “inactive”.

What about the inhibition [2] of the same molecule?
Its inhibition is “inactive”.

With `CNC(=O)CCc1cc(-c2ccc(-c3ccc(C#N)cc3)cc2)n(-c2ccc(N3CCNCC3)cc2)n1` as the molecule, how does the inhibition [1] read?
The inhibition was “inactive”.

And the inhibition [2]?
The inhibition was “inactive”.

Which inhibition [1] does the source give for `NC(=O)c1ccc(C(=O)N2CCN(c3ccc(-n4nc(C(F)(F)F)cc4-c4ccc5c(ccc6ccccc65)c4)cc3)CC2)cc1` here?
The inhibition was “inactive”.

What about the inhibition [2] of the same molecule?
The inhibition was “inactive”.

`CNC(=O)c1cc(-c2ccc(-c3ccc(C(F)(F)F)cc3)cc2)n(-c2ccc(N3CCNCC3)cc2)n1` was tested. Which inhibition [1] did it give?
Its inhibition is “inactive”.

And the inhibition [2]?
Its inhibition is “inactive”.

Which results are given for `Nc1ccc(C(=O)N2CCN(c3ccc(-n4nc(C(F)(F)F)cc4-c4ccc5c(ccc6ccccc65)c4)cc3)CC2)cc1`?
inhibition [1]: inactive; inhibition [2]: inactive

Which inhibition [1] does the source give for `N#Cc1ccc(C(=O)N2CCN(c3ccc(-n4nc(C(F)(F)F)cc4-c4ccc5c(ccc6ccccc65)c4)cc3)CC2)cc1` here?
Its inhibition is “inactive”.

And the inhibition [2]?
The inhibition was “inactive”.

Which inhibition [1] does the source give for `O=C(c1ccc(OC(F)(F)F)cc1)N1CCN(c2ccc(-n3nc(C(F)(F)F)cc3-c3ccc4c(ccc5ccccc54)c3)cc2)CC1` here?
The inhibition was “inactive”.

What about the inhibition [2] of the same molecule?
The inhibition was “inactive”.

How did the inhibition [1] turn out when `CNC(=O)c1cc(-c2ccc3ccc4ccccc4c3c2)n(-c2ccc(NC(=O)CN)cc2)n1` was run?
The inhibition was “inactive”.

And the inhibition [2]?
Its inhibition is “inactive”.

Which inhibition [1] does the source give for `CNC(=O)CCc1cc(-c2ccc3c(ccc4ccccc43)c2)n(-c2ccc(N3CCNCC3)cc2)n1` here?
Its inhibition is “inactive”.

And the inhibition [2]?
The inhibition was “inactive”.

Which inhibition [1] does the source give for `CCNC(=O)CCc1cc(-c2ccc(-c3ccc(C(F)(F)F)cc3)cc2)n(-c2ccc(NC(=O)CCN)cc2)n1` here?
The inhibition was “inactive”.

And the inhibition [2]?
Its inhibition is “inactive”.

Which results are given for `NS(=O)(=O)c1ccc(-n2nc(C(F)(F)F)cc2-c2ccc3c(ccc4ccccc43)c2)cc1`?
inhibition [1]: inactive; inhibition [2]: inactive

`NCCC(=O)Nc1ccc(-n2nc(C(F)(F)F)cc2-c2ccc3c(ccc4ccccc43)c2)cc1` was tested. Which inhibition [1] did it give?
Its inhibition is “inactive”.

What about the inhibition [2] of the same molecule?
The inhibition was “inactive”.

Which results are given for `NCCCC[C@@H](N)C(=O)Nc1ccc(-n2nc(C(F)(F)F)cc2-c2ccc3c(ccc4ccccc43)c2)cc1`?
inhibition [1]: inactive; inhibition [2]: inactive

What does the source list for `NCCCC[C@H](N)C(=O)Nc1ccc(-n2nc(C(F)(F)F)cc2-c2ccc3c(ccc4ccccc43)c2)cc1`?
inhibition [1]: inactive; inhibition [2]: inactive

Which inhibition [1] does the source give for `NS(=O)(=O)Nc1ccc(-n2nc(C(F)(F)F)cc2-c2ccc3c(ccc4ccccc43)c2)cc1` here?
Its inhibition is “inactive”.

And the inhibition [2]?
Its inhibition is “inactive”.

With `COc1cc([N+](=O)[O-])ccc1S(=O)(=O)N1CCN(c2ccc(-n3nc(C(F)(F)F)cc3-c3ccc4c(ccc5ccccc54)c3)cc2)CC1` as the molecule, how does the inhibition [1] read?
Its inhibition is “inactive”.

What about the inhibition [2] of the same molecule?
Its inhibition is “inactive”.

Which inhibition [1] does the source give for `CCNC(=O)c1cc(-c2ccc3ccc4ccccc4c3c2)n(-c2ccc(NC(=O)CN)cc2)n1` here?
Its inhibition is “inactive”.

And the inhibition [2]?
Its inhibition is “inactive”.

With `CNC(=O)CCc1cc(-c2ccc(-c3ccc(C(F)(F)F)cc3)cc2)n(-c2ccc(N3CCOCC3)cc2)n1` as the molecule, how does the inhibition [1] read?
Its inhibition is “inactive”.

And the inhibition [2]?
Its inhibition is “inactive”.

How did the inhibition [1] turn out when `O=C(Nc1ccc(-n2nc(C(F)(F)F)cc2-c2ccc3c(ccc4ccccc43)c2)cc1)N1CCOCC1` was run?
The inhibition was “inactive”.

And the inhibition [2]?
Its inhibition is “inactive”.

Which inhibition [1] does the source give for `O=[N+]([O-])c1ccc(S(=O)(=O)N2CCN(c3ccc(-n4nc(C(F)(F)F)cc4-c4ccc5c(ccc6ccccc65)c4)cc3)CC2)c([N+](=O)[O-])c1` here?
The inhibition was “inactive”.

What about the inhibition [2] of the same molecule?
Its inhibition is “inactive”.

How did the inhibition [1] turn out when `NCCC(=O)Nc1ccc(-n2nc(C(F)(F)F)cc2-c2ccc3ccc4ccccc4c3c2)cc1` was run?
The inhibition was “inactive”.

And the inhibition [2]?
Its inhibition is “inactive”.

With `O=C(c1cccc([N+](=O)[O-])c1)N1CCN(c2ccc(-n3nc(C(F)(F)F)cc3-c3ccc4c(ccc5ccccc54)c3)cc2)CC1` as the molecule, how does the inhibition [1] read?
The inhibition was “inactive”.

What about the inhibition [2] of the same molecule?
The inhibition was “inactive”.

What does the source list for `CC(=O)c1cc(C(=O)N2CCN(c3ccc(-n4nc(C(F)(F)F)cc4-c4ccc5c(ccc6ccccc65)c4)cc3)CC2)ccc1Cl`?
inhibition [1]: inactive; inhibition [2]: inactive

What does the source list for `NCC(=O)Nc1ccc(-n2nc(C(F)(F)F)cc2-c2ccc3ccc4ccccc4c3c2)cc1`?
inhibition [1]: inactive; inhibition [2]: inactive

Which inhibition [1] does the source give for `CCNC(=O)CCc1cc(-c2ccc(-c3ccc(C(F)(F)F)cc3)cc2)n(-c2ccc(N3CCNCC3)cc2)n1` here?
The inhibition was “Active”.

And the inhibition [2]?
The inhibition was “inactive”.

How did the inhibition [1] turn out when `NCCC(=O)Nc1ccc(-n2nc(C(F)(F)F)cc2-c2ccc3c(c2)oc2ccccc23)cc1` was run?
The inhibition was “inactive”.

And the inhibition [2]?
Its inhibition is “inactive”.

`NC(=O)CCNc1ccc(-n2nc(C(F)(F)F)cc2-c2ccc3c(ccc4ccccc43)c2)cc1` was tested. Which inhibition [1] did it give?
Its inhibition is “inactive”.

What about the inhibition [2] of the same molecule?
The inhibition was “inactive”.

`O=C1CCC(=O)N1c1ccc(-n2nc(C(F)(F)F)cc2-c2ccc3c(ccc4ccccc43)c2)cc1` was tested. Which inhibition [1] did it give?
Its inhibition is “inactive”.

What about the inhibition [2] of the same molecule?
The inhibition was “inactive”.

Which inhibition [1] does the source give for `O=C(c1ccc([N+](=O)[O-])cc1)N1CCN(c2ccc(-n3nc(C(F)(F)F)cc3-c3ccc4c(ccc5ccccc54)c3)cc2)CC1` here?
Its inhibition is “inactive”.

And the inhibition [2]?
Its inhibition is “inactive”.

With `CC(=O)Nc1ccc(S(=O)(=O)N2CCN(c3ccc(-n4nc(C(F)(F)F)cc4-c4ccc5c(ccc6ccccc65)c4)cc3)CC2)cc1` as the molecule, how does the inhibition [1] read?
Its inhibition is “inactive”.

What about the inhibition [2] of the same molecule?
The inhibition was “inactive”.

`CNC(=O)c1cc(-c2ccc3c(ccc4ccccc43)c2)n(-c2ccc(NC(=O)CN)cc2)n1` was tested. Which inhibition [1] did it give?
The inhibition was “inactive”.

What about the inhibition [2] of the same molecule?
Its inhibition is “inactive”.

For `O=C(c1ccc(Cl)c([N+](=O)[O-])c1)N1CCN(c2ccc(-n3nc(C(F)(F)F)cc3-c3ccc4c(ccc5ccccc54)c3)cc2)CC1`, which inhibition [1] is on record?
The inhibition was “inactive”.

And the inhibition [2]?
The inhibition was “inactive”.

For `NCC(=O)Nc1ccc(-n2nc(C(F)(F)F)cc2-c2ccc3c(c2)oc2ccccc23)cc1`, which inhibition [1] is on record?
The inhibition was “inactive”.

And the inhibition [2]?
The inhibition was “inactive”.

What does the source list for `CC(C)NC(=O)CCc1cc(-c2ccc(-c3ccc(C(F)(F)F)cc3)cc2)n(-c2ccc(NC(=O)CCN)cc2)n1`?
inhibition [1]: inactive; inhibition [2]: inactive

Which results are given for `COc1ccc(S(=O)(=O)N2CCN(c3ccc(-n4nc(C(F)(F)F)cc4-c4ccc5c(ccc6ccccc65)c4)cc3)CC2)cc1`?
inhibition [1]: inactive; inhibition [2]: inactive

Which results are given for `CNC(=O)CCc1cc(-c2ccc(-c3ccc(C(F)(F)F)cc3)cc2)n(-c2ccc(NC(=O)CCN)cc2)n1`?
inhibition [1]: inactive; inhibition [2]: inactive

With `CCNC(=O)c1cc(-c2ccc(-c3ccc(C(F)(F)F)cc3)cc2)n(-c2ccc(NC(=O)CCN)cc2)n1` as the molecule, how does the inhibition [1] read?
Its inhibition is “inactive”.

And the inhibition [2]?
Its inhibition is “inactive”.

What does the source list for `N#Cc1cccc(C(=O)N2CCN(c3ccc(-n4nc(C(F)(F)F)cc4-c4ccc5c(ccc6ccccc65)c4)cc3)CC2)c1`?
inhibition [1]: inactive; inhibition [2]: inactive

Which results are given for `O=C(c1ccncc1)N1CCN(c2ccc(-n3nc(C(F)(F)F)cc3-c3ccc4c(ccc5ccccc54)c3)cc2)CC1`?
inhibition [1]: inactive; inhibition [2]: inactive

Which inhibition [1] does the source give for `CC(=O)c1ccc(S(=O)(=O)N2CCN(c3ccc(-n4nc(C(F)(F)F)cc4-c4ccc5c(ccc6ccccc65)c4)cc3)CC2)cc1` here?
Its inhibition is “inactive”.

And the inhibition [2]?
Its inhibition is “inactive”.

For `CCNC(=O)c1cc(-c2ccc3ccc4ccccc4c3c2)n(-c2ccc(NC(=O)CCN)cc2)n1`, which inhibition [1] is on record?
Its inhibition is “inactive”.

And the inhibition [2]?
Its inhibition is “inactive”.

How did the inhibition [1] turn out when `CC(C)CC(N)C(=O)Nc1ccc(-n2nc(C(F)(F)F)cc2-c2ccc(-c3ccc(C(F)(F)F)cc3)cc2)cc1` (configuration not stated) was run?
The inhibition was “inactive”.

And the inhibition [2]?
Its inhibition is “inactive”.

How did the inhibition [1] turn out when `CNC(=O)c1cc(-c2ccc3c(ccc4ccccc43)c2)n(-c2ccc(NC(=O)CCN)cc2)n1` was run?
The inhibition was “inactive”.

What about the inhibition [2] of the same molecule?
Its inhibition is “inactive”.

For `NC(=O)c1cccc(C(=O)N2CCN(c3ccc(-n4nc(C(F)(F)F)cc4-c4ccc5c(ccc6ccccc65)c4)cc3)CC2)c1`, which inhibition [1] is on record?
The inhibition was “inactive”.

And the inhibition [2]?
The inhibition was “inactive”.

Which results are given for `FC(F)(F)c1ccc(-c2ccc(-c3cc(C(F)(F)F)nn3-c3ccc(N4CCNCC4)cc3)cc2)cc1`?
inhibition [1]: inactive; inhibition [2]: inactive

`O=[N+]([O-])c1ccc(S(=O)(=O)N2CCN(c3ccc(-n4nc(C(F)(F)F)cc4-c4ccc5c(ccc6ccccc65)c4)cc3)CC2)cc1` was tested. Which inhibition [1] did it give?
The inhibition was “inactive”.

What about the inhibition [2] of the same molecule?
Its inhibition is “inactive”.

Which inhibition [1] does the source give for `NCCCC[C@H](N)C(=O)Nc1ccc(-n2nc(C(F)(F)F)cc2-c2ccc(-c3ccc(C(F)(F)F)cc3)cc2)cc1` here?
Its inhibition is “inactive”.

What about the inhibition [2] of the same molecule?
Its inhibition is “inactive”.

Which results are given for `CCC(C)C(N)C(=O)Nc1ccc(-n2nc(C(F)(F)F)cc2-c2ccc(-c3ccc(C(F)(F)F)cc3)cc2)cc1` (configuration not stated)?
inhibition [1]: inactive; inhibition [2]: inactive

With `NC(Cc1ccccc1)C(=O)Nc1ccc(-n2nc(C(F)(F)F)cc2-c2ccc(-c3ccc(C(F)(F)F)cc3)cc2)cc1` (configuration not stated) as the molecule, how does the inhibition [1] read?
The inhibition was “inactive”.

What about the inhibition [2] of the same molecule?
Its inhibition is “inactive”.

How did the inhibition [1] turn out when `NCCC(=O)Nc1ccc(-n2nc(C(F)(F)F)cc2-c2ccc(-c3ccc(C(F)(F)F)cc3)cc2)cc1` was run?
Its inhibition is “inactive”.

What about the inhibition [2] of the same molecule?
Its inhibition is “inactive”.
